The text below walks through data of PMC7193547 (Environmental Science & Technology, 2018).

As a reminder, the Papp is the rate of passage across a membrane or cell layer, normalised by area and donor concentration. Higher therefore signals fast passage. In general, Km refers to the concentration of substrate that gives half-maximal velocity.

The format of series [1] is physicochemical. The following applies: not told.
The test system of another series is single bacterial cell. Summed up:
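Calculated rather than measured: the liposome-derived Papp was scaled to a single cell using an estimated cell surface area of ≈3 μm² and membrane thickness δ (one 4 nm membrane for Gram-positive, two 4 nm membranes for Gram-negative), giving a concentration-gradient-dependent influx.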

For a further series, the system named is Ochrobactrum sp. FrEM. Kind of series: Biodegradation of glyphosate by Ochrobactrum sp. FrEM. It is filed as cell-based. The following applies: after 4.5 days, OD600 ≈ 0.8, 30 °C, pH 7.
In series [2] the test system is active glyphosate transporter. The settings on record: cited from earlier work.

Read-outs that look alike come from different tables or passages of the source.

Turning to `O=C(O)CNCP(=O)(O)O` [glyphosate, N-(phopshomethyl)glycine], the Papp at 20 mM in series [1] (pH 4.1) was found to be 420 ×10⁻⁶ cm/s; in series [1] (pH 7), 37 ×10⁻⁶ cm/s. Moreover, the “calculated maximum membrane permeation rate (dnout/dt)cell-perm-max” value with single bacterial cell (glyphosate concentration of 1 μM) is on record as −6.5 × 10^–22 mol·s^–1·cell^–1; in the series on single bacterial cell (pH 7, 0.12 mM glyphosate, compared with Ochrobactrum sp. FrEM), −7.5 × 10^–20 mol·s^–1·cell^–1; in the series with single bacterial cell (pH 7, 3 mM glyphosate, [Sin] = 0, compared with Achromobacter sp. MPS 12A), −1.9 × 10^–18 mol·s^–1·cell^–1. Also, the “maximum permeation rate higher than degradation rate” value in the series on single bacterial cell (pH 7, 3 mM, versus degradation rate of Achromobacter sp. MPS 12A) was 2 orders of magnitude. For the same compound, the “maximum glyphosate degradation rate (dn/dt)deg-cell” value in the series with Ochrobactrum sp. FrEM is −1.7 × 10^–21 mol·s^–1·cell^–1. For the same compound, the “uptake rate of active glyphosate transporter (dnout/dt)cell-transport” value in series [2] is reported as −1.8 × 10^–21 mol·s^–1·cell^–1. The Michaelis-Menten constant (Km) in series [2] (read-out: affinity constant KM for glyphosate uptake) is 125 µM.
